From PubChem BioAssay
E-sel inducer: E-selectin induction on HUVECs | activation, % at 7.58 µM | AID 686992 | P16581 | 260,000 tested, 0.37% active | HUVEC E-selectin immunofluorescence imaging; normalized: neutral wells 0, TNF-alpha wells 100;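 active = mean E-selectin-positive cell signal at least 10% of the positive control, reached in at least 60% of replicates, without over 20% cell loss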
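System: HUVEC, human umbilical vein endothelial cells; quantity: 3,000 cells/well; buffer or medium: EGM-2 medium, gelatin-coated wells; dosing: single-point compound dose; detection: immunofluorescence imaging; evaluation: % PE-positive cells; benchmarks: TNF-alpha, DMSO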
SIRT5 inh: inhibitors of human sirtuin-5 desuccinylase; Q9NXA8; Purified SirT5, succinyl-peptide AMC, trypsin-coupled fluorescence; inhibition, % at 15 µM; 330,000 tested, 1.1% active; AID 652115; in the data active = inhibition above about 15%
Target sequence (Q9NXA8 whole entry, looked up): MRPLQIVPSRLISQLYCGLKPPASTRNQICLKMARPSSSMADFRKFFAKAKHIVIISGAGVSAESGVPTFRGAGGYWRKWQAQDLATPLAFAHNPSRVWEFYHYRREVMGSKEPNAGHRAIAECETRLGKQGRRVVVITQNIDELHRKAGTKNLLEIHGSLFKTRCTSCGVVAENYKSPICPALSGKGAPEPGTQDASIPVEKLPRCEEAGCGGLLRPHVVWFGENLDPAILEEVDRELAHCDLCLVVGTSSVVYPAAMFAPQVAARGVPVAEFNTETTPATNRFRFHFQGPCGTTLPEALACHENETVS
C2C12 statin: suppressors of simvastatin-induced myotoxicity in C2C12 myotubes. ATP luminescence, 48 h; scaled: DMSO 0, geranylgeraniol control 100. rescue of ATP level, % at 7.49 µM. AID 602340. 330,000 tested, 0.78% active;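 active = mean ATP rescue above about 67%, or every replicate alone reaching that limit, limit read from the data, passing the limit was not always enough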;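 note: myotubes were challenged with 10 µM simvastatin during compound exposure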
FGF22 binding: FGF22 (human) thermal shift binding; Q9HCT0; recombinant FGF22 thermal shift, SYPRO orange fluorescence; percent of sucrose octasulfate shift, DMSO zero; activity (Tm shift, normalised), % at 9.99 µM; 340,000 tested, 1.5% active;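 active = mean Tm shift, scaled 0 neutral to 100 positive control, at about 1.3% or above, every replicate too, limit read from the data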
Target sequence (Q9HCT0 whole entry, looked up): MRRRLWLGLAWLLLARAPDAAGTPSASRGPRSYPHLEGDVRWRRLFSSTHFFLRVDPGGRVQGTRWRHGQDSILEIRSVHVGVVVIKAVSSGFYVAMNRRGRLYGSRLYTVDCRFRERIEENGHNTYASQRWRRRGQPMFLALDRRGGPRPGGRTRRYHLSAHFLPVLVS
rRNA inh HTS: selective bacterial rRNA inhibition in E. coli. E. coli WT GFP vs humanized-ribosome RFP mutants, fluorescence, 24 h; active compounds read low; DMSO median 0, no signal -100. GFP signal change (wild-type ribosome), % (no concentration beside the values). 350,000 tested, 1.6% active. AID 720706;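 active = significant combined selectivity score with lowered wild-type GFP, culture density cut under 30%, mutant RFP and density less affected; inactive = any of these conditions unmet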
FN deposition inh: fibronectin deposition inhibition; inhibition, % at 12.6 µM; 350,000 tested, 0.086% active; AH1F fibroblasts, Alexa488-fibronectin deposition fluorescence, overnight;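 active = mean inhibition across replicates of 30% or more, regardless of how many single replicates reach that level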;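 note: positive control wells lacked labelled fibronectin entirely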
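Test system: AH1F fibroblast monolayer depositing Alexa488-labelled fibronectin into matrix. Input: 10000 cells per well. Technique: fluorescence, ex 485 nm, em 525 nm. Buffer or medium: DMEM plus 2% serum, read in PBS. Timing: 1 h cell adhesion before compound, then overnight fibronectin incubation. Compound: single dose, pinned. Read-out basis: inhibition from reduced deposited-fibronectin fluorescence.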
Starred values were filed as active, the others as inactive; . = no result given. Sampled rows, rich in hits. Any-hit rate of the full collection: about 4%.

SMILES	E-sel inducer	SIRT5 inh	C2C12 statin	FGF22 binding	rRNA inh HTS	FN deposition inh
C[C@@H]1CCCCO[C@@H](CN(C)Cc2ccc(Cl)c(Cl)c2)[C@H](C)CN([C@H](C)CO)C(=O)c2cc(NS(C)(=O)=O)ccc2O1	0.6	7.9	43.0	-0.1	2.4	.
C[C@H]1CN([C@@H](C)CO)S(=O)(=O)c2ccc(C3=CCCCC3)cc2O[C@@H]1CN(C)C(=O)Cc1ccccc1	0.9	15.4*	-34.5	-0.5	-10.3	-23.8
CCCNC(=O)C[C@@H]1CC[C@@H]2[C@H](COC[C@H](O)CN2C(=O)c2ccccn2)O1	0.0	-2.0	-0.3	-0.1	2.9	-2.9
COc1ccc(COC(=O)C2=C(C)NC(=O)NC2c2ccc(O)c(OC)c2)cc1 (centres undefined)	.	-1.6	2.9	-0.3	-21.8*	.
O=S(=O)(c1ccc(F)cc1)N1CCN(C(=S)NCc2ccccc2)CC1	0.0	0.3	5.8	43.7*	4.6	-5.0
COc1ccc(C(=O)C2CCN(C(=S)NCCc3ccc(OC)c(OC)c3)CC2)cc1	0.1	-3.4	.	-0.4	-24.8*	4.6
Cc1ccc(-n2c(C)cc(C)c(C#N)c2=O)cc1C	.	0.1	.	0.2	10.9	-1.8
CSC(=Nc1ccccc1)C(C#N)c1nc2ccccc2[nH]1 (centres undefined)	0.0	.	-13.5	0.0	-14.5	0.0
COc1ccccc1N1CCN(CC(=O)NC(=O)NCc2ccccc2)CC1	-0.1	.	9.2	43.2*	8.9	1.3
CC(=O)N1[C@H](C)C=C[C@]1(Cc1ccccc1)C(=O)NCc1cc(F)cc(C(F)(F)F)c1	-0.1	23.4*	17.1	0.0	-20.1	22.5
CC(C)NC(=O)N(C)C[C@H]1Oc2c(NS(=O)(=O)c3cn(C)cn3)cccc2C(=O)N([C@H](C)CO)C[C@H]1C	1.2	0.9	.	0.0	3.2	7.6
COc1ccc(NC(=O)Cc2ccc(C)c(C)c2)cc1S(=O)(=O)N1CCCCC1	-0.3	0.9	.	-0.1	-28.7*	6.5
O=C(COC(=O)c1ccc(Cl)nc1)c1ccc2c(c1)OCCO2	3.4	-4.6	.	43.4*	5.2	-4.1
Cc1cc2c(=Cc3ccc(N(C)C)cc3)c3ccccc3n2[n+]1C	49.0*	3.4	.	-0.3	-47.6	-25.9
Cc1ccc2nc(-c3ccc(NC(=O)Cc4cccs4)cc3)[nH]c2c1	.	-0.1	-68.8	1.8*	1.8	.
CCOC(=O)SC1=N/C(=C\c2ccc(N(C)C)cc2)C(=O)S1	.	-13.9	-1.8	0.2	6.0	.
CN(c1ccccc1)S(=O)(=O)c1cccc(NC(=O)CCN2C(=O)C3CCCCC3C2=O)c1 (centres undefined)	0.3	3.4	-5.3	-0.1	-29.0*	-4.2
COc1ccccc1-c1ccc([C@@H]2[C@H](CO)N(C(=O)C3CC3)C23CN(C(C)=O)C3)cc1	0.0	1.4	.	-0.1	1.8	.
Cc1cccc(S(=O)(=O)N(C)C[C@@H]2OCc3ccccc3-c3c(n(C)c4ccccc34)C(=O)N([C@H](C)CO)C[C@@H]2C)c1	0.0	20.2*	4.6	0.0	1.2	10.0
CO[C@H](CN(C)C(=O)c1ccccc1F)[C@@H](C)CN([C@H](C)CO)S(=O)(=O)c1ccc(F)cc1	0.0	-2.5	1.8	0.5	-0.7	-0.8
COc1ccc(NC(=O)Nc2ccc3c(c2)C(=O)N([C@H](C)CO)C[C@H](C)[C@H](CN(C)Cc2ccc(C(=O)Nc4ccccc4N)cc2)OCCCC[C@@H](C)O3)cc1	0.1	5.1	.	0.1	1.6	.
CCCC(=O)Nc1ccc2c(c1)OC[C@@H](C)N(C(=O)c1ccncc1)C[C@H](C)[C@@H](OC)CN(C)C2=O	0.1	7.7	7.9	0.3	0.1	0.2
Cc1ccc(OCC(O)CNC(=O)c2ccccc2C(=O)O)cc1 (centres undefined)	.	.	104.9*	.	.	-1.4
CCCCn1c(=N)n(CC(=O)c2ccc(OC)cc2)c2ccccc21	.	-2.0	.	0.1	-43.4*	4.9
O=C(CSc1nc2ccc(Cl)cc2[nH]1)NCCc1ccccc1	-0.3	8.5	.	0.4	-9.2	-1.2
SMILES	E-sel inducer	SIRT5 inh	C2C12 statin	FGF22 binding	rRNA inh HTS	FN deposition inh
COc1cc2c(cc1[N+](=O)[O-])-c1ccccc1C2	.	0.1	4.6	0.2	.	-4.5
CC(C)CC#Cc1cnc2c(c1)C(=O)N([C@@H](C)CO)C[C@@H](C)[C@H](CN(C)Cc1ccccc1C(=O)O)O2	-0.4	4.1	23.3	-0.1	-0.9	2.4
CC1Cc2cc(S(=O)(=O)N3CCN(c4ccc(Cl)cc4)CC3)ccc2N1C(=O)C1CC1 (centres undefined)	.	-3.4	9.3	-0.2	3.7	2.1
CCCNC(=O)N1[C@H](CO)[C@@H](c2ccc(C3=CCCC3)cc2)[C@@H]1CNC(=O)CC	0.1	.	30.7	.	-7.1	0.1
CCn1c(SCC(=O)N(C)Cc2ccc(OC)c(F)c2)nc2cc(S(N)(=O)=O)ccc21	42.3*	0.1	3.5	0.2	-0.6	8.0
CC1=C(C(=O)OCc2ccccc2)C(c2ccc3ccccc3c2)NC(=O)N1CCCC(=O)O (centres undefined)	0.1	.	-2.5	-0.3	-16.0*	4.1
